What was measured:
[1] = biological target: Histamine H3 receptor (Mus musculus) (UniProt P58406); test: In vivo agonistic activity against histamine H3 receptor in mice after peroral administration; assay type: functional, organism-based
Procedure, shortened: (§1)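 Swiss mice dosed orally with compounds as a methylcellulose suspension; brain histamine turnover assessed from increased (antagonist) or decreased (agonist) cerebral cortex N-methylhistamine level; intrinsic activity from modulation of this metabolite level; at least in triplicate.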

Histamine H3 receptor [2] = biological target: T1, Histamine H3 receptor (Rattus norvegicus, UniProt Q9QYN8); test: In vitro intrinsic activity against histamine H3 receptor from synaptosomes of rat cerebral cortex; assay type: subcellular, Brain
T1 sequence (Q9QYN8 whole entry): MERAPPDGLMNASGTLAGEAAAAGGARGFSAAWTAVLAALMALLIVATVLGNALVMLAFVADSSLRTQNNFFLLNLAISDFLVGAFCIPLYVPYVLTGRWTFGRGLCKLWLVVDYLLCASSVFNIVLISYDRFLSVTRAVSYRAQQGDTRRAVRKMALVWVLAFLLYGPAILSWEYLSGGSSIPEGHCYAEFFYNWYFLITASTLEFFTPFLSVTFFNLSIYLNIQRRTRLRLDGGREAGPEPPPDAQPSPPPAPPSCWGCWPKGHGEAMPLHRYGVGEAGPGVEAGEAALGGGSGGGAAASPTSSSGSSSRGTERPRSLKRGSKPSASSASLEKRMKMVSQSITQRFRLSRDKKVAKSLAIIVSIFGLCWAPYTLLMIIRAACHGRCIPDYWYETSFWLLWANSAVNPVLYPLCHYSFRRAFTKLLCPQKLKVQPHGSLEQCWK
Procedure, shortened: (§2)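 Rat cerebral cortex synaptosomes; K+-evoked depolarization-induced [3H]histamine release measured for H3 agonist and antagonist activity; intrinsic activity derived from this preparation; at least triplicate.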

[3] = biological target: Histamine H3 receptor (Cavia porcellus) (UniProt Q9JI35); test: Binding affinity for guinea pig ileum histamine H3 receptor; assay type: tissue-based
Sequence of Histamine H3 receptor (Cavia porcellus) (Q9JI35 whole entry): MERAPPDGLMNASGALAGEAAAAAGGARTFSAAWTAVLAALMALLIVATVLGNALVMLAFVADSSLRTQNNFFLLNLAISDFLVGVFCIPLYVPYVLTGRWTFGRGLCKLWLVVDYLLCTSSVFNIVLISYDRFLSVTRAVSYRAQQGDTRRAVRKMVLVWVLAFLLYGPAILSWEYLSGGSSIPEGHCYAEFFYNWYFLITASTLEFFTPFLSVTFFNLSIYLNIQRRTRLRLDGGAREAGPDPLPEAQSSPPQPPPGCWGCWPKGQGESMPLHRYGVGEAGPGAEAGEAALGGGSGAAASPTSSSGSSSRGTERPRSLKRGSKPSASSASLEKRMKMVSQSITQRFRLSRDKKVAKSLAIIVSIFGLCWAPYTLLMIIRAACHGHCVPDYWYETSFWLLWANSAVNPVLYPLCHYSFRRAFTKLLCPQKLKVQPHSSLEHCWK
Procedure, shortened: (§3)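 Isolated guinea pig ileum segments, electrically evoked twitches; H3 antagonism from concentration-dependent inhibition of twitches by (R)-α-methylhistamine in presence of antagonist; agonist activity from concentration–response curves of the test compound in place of (R)-α-methylhistamine; each experiment at least in triplicate.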

Histamine H3 receptor [4] = biological target: T1, Histamine H3 receptor; test: (§4) In vitro binding affinity against histamine H3 receptor from synaptosomes of rat cerebral cortex; assay type: subcellular, Brain; procedure, shortened: as §2
Histamine H3 receptor [5] = biological target: T1, Histamine H3 receptor; test: as §4; assay type: subcellular, Brain; remark: listed apart in the source
[6] = biological target: Histamine H3 receptor (Cavia porcellus) (UniProt Q9JI35); test: Antagonist activity against histamine H3 receptor in guinea pig ileum; assay type: functional, tissue-based; procedure, shortened: as §3
Histamine H3 receptor [7] = biological target: T1, Histamine H3 receptor; test: Antagonist activity against histamine H3 receptor on synaptosomes of rat cerebral cortex; assay type: functional, subcellular, Brain; procedure, shortened: as §2
[8] = biological target: Histamine H2 receptor (Cavia porcellus) (UniProt P47747); test: Antagonist activity against histamine H2 receptor in guinea pig atrium; assay type: functional, tissue-based; settings: Cardiac atrium
Sequence of Histamine H2 receptor (Cavia porcellus) (P47747 whole entry): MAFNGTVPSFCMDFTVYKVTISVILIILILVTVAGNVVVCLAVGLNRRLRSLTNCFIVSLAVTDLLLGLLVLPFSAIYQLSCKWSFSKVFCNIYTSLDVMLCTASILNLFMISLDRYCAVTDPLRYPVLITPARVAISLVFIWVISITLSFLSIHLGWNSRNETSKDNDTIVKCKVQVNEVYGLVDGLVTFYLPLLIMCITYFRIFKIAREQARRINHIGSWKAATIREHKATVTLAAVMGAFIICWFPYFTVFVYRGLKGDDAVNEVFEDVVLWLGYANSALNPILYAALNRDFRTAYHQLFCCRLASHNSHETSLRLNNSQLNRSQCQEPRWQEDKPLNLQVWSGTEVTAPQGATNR
Procedure, shortened: (§5)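 Isolated guinea pig tissues: H1 activity on ileum, H2 activity on spontaneously beating right atrium, by standard functional methods; each test at least in triplicate; exact type of interaction not determined in every case.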

[9] = biological target: Histamine H3 receptor (Mus musculus) (UniProt P58406); test: In vivo intrinsic activity against histamine H3 receptor in mice after peroral administration; assay type: organism-based; procedure, shortened: as §1
[10] = biological target: Histamine H1 receptor (Cavia porcellus) (UniProt P31389); test: Antagonist activity against histamine H1 receptor in guinea pig ileum; assay type: functional, tissue-based; procedure, shortened: as §5
Sequence of Histamine H1 receptor (Cavia porcellus) (P31389 whole entry): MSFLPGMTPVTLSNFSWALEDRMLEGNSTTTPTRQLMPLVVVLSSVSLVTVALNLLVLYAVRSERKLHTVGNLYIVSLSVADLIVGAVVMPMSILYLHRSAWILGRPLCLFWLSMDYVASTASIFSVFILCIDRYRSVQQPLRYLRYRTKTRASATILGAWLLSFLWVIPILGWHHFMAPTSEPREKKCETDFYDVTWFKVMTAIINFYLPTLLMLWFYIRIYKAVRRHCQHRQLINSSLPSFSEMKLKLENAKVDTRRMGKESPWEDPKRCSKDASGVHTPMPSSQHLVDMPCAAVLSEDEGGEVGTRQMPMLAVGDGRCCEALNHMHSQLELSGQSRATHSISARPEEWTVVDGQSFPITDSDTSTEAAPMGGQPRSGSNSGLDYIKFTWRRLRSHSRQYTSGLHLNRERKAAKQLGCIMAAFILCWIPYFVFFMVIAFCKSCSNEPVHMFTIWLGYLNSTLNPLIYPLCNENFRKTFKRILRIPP

Sequence of Histamine H3 receptor (Mus musculus) (P58406 whole entry): as the sequence (Q9QYN8 whole entry) above, with T15A, A286T, A290G, R387H, I389V counted along it

Structure (SMILES)	ED50 [1]	Intrinsic activity (Histamine H3 receptor [2])	Kb [3]	EC50 (Histamine H3 receptor [4])	Ki (Histamine H3 receptor [5])	pkB [6]	Ki (Histamine H3 receptor [7])	pkB [8]	Intrinsic activity [9]	pkB [10]
CC(C)(C)CCOCCCc1c[nH]cn1	0.29 mg/kg	0.55	0.042 µM	0.045 µM	0.01 µM	7.38	0.01 µM	< 4	1	4.5
CC(C)CCOCCCc1c[nH]cn1	0.51 mg/kg	0.22	0.093 µM	0.128 µM	0.014 µM	7.03	0.0141 µM	3.5	1	4.5
CC(C)CCCOCCCc1c[nH]cn1	0.15 mg/kg	0.25	0.013 µM		0.0094 µM	7.89	0.00933 µM	4.6	0.6	5
CC(C)(C)CCNC(=O)OCCCc1c[nH]cn1.O=CC(=O)/C(O)=C/O			0.03 µM			7.53		4.3		4.2
CC(C)(C)CNC(=O)OCCCc1c[nH]cn1.O.O=C(O)C(=O)O	0.48 mg/kg	0.15	0.04 µM		0.023 µM	7.4	0.0229 µM	3.2	0.7	3.5
CC(C)NC(=O)OCCCc1c[nH]cn1.O=CC(=O)/C(O)=C/O	15 mg/kg		0.091 µM		0.082 µM	7.04	0.0813 µM	< 4.3		< 4
CCC(C)(C)NC(=O)OCCCc1c[nH]cn1	0.2 mg/kg		0.046 µM			7.34		3.5	0.4	4.8
CC(C)CNC(=O)OCCCc1c[nH]cn1	> 10 mg/kg		0.041 µM			7.39		< 4		< 4.5
N=C(N)SCCc1c[nH]cn1	1 mg/kg		0.0066 µM						1	
CC(C)COCCCc1c[nH]cn1			0.228 µM		0.139 µM	6.64	0.138 µM			
CC(C)(C)NC(=O)OCCCc1c[nH]cn1.O=CC(=O)/C(O)=C/O	0.9 mg/kg		0.06 µM			7.22		< 4	0.7	< 4
CC(C)(C)CC(C)(C)NC(=O)OCCCc1c[nH]cn1			0.028 µM		0.042 µM	7.58	0.0417 µM	4.3		6

From ChEMBL document CHEMBL1132154, “Novel partial agonists for the histamine H(3) receptor with high in vitro and in vivo activity” (J Med Chem, 1999)
